In brackets after ≈: the same amount, converted by molar mass. Activity calls are given as the source filed them. The rule behind the calls is not given here.
Key:
[1] = Cytotoxicity against human HEK293 cells assessed as inhibition of cell growth incubated for 24 hrs by MTT assay; assay type: toxicity, cell-based
Outline: (§1)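 MTT assay with 24 h exposure of cells to the samples. IC50 is the concentration giving 50% growth inhibition, reported as mean ± S.D. of three independent experiments.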

[2] = system: Enterococcus; test: Antibacterial activity against vancomycin-resistant Enterococcus assessed as reduction in bacterial growth by broth microdilution method; assay type: functional
Outline: (§2)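 Twofold serial dilution (microdilution) MIC in lysogeny broth (LB) medium against drug-resistant strains: MRSA USA300, vancomycin-resistant Enterococci, Klebsiella pneumoniae.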

[3] = Cytotoxicity against human HK-2 cells assessed as inhibition of cell growth incubated for 24 hrs by MTT assay; assay type: toxicity, cell-based; outline: as §1
[4] = system: Escherichia coli; test: Antibacterial activity against drug sensitive Escherichia coli DH5alpha assessed as reduction in bacterial growth by broth microdilution method; assay type: functional
Outline: (§3)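 MICs were determined by standard twofold serial broth microdilution in lysogeny broth (LB) medium.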

[5] = system: Pseudomonas aeruginosa; test: Antibacterial activity against drug sensitive Pseudomonas aeruginosa PAO1 assessed as reduction in bacterial growth by broth microdilution method; assay type: functional; outline: as §3
[6] = system: Bacillus subtilis; test: Antibacterial activity against drug sensitive Bacillus subtilis 168 assessed as reduction in bacterial growth by broth microdilution method; assay type: functional; outline: as §3
[7] = system: Staphylococcus aureus; test: Antibacterial activity against drug sensitive Staphylococcus aureus RN4220 assessed as reduction in bacterial growth by broth microdilution method; assay type: functional; outline: as §3
[8] = system: Klebsiella pneumoniae; test: Antibacterial activity against drug-resistant Klebsiella pneumoniae assessed as reduction in bacterial growth by broth microdilution method; assay type: functional; outline: as §2
[9] = system: Staphylococcus aureus; test: Antibacterial activity against methicillin-resistant Staphylococcus aureus USA300 assessed as reduction in bacterial growth by broth microdilution method; assay type: functional; outline: as §2
[10] = system: MCF7; test: Cytotoxicity against human MCF7 cells assessed as inhibition of cell growth incubated for 24 hrs by MTT assay; assay type: functional, cell-based; conditions: MCF7, 24 h; outline: as §1
[11] = system: Staphylococcus aureus; test: Antibacterial activity against methicillin-resistant Staphylococcus aureus infected in Kunming mouse corneal infection model assessed as reduction in viable bacterial count at 6 mg/ml, TOP administered 3 times daily for 1 week; assay type: functional, organism-based; conditions: time 1.0 weeks
Outline: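 Corneal infection model: male and female Kunming mice (~20 g) immunosuppressed with daily i.p. cyclophosphamide for 3 days. Anesthetized with i.p. avertin (400 mg kg-1), corneas abraded and given 20 μL MRSA (6 × 10^7 CFU mL-1). From 24 h post-infection, treated by topical smear three times daily for one week. Controls: 5% glucose and 5% vancomycin. Six mice per group. Corneal viable counts measured.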

[12] = system: Staphylococcus aureus; test: Bactericidal activity against methicillin-resistant Staphylococcus aureus assessed as inhibition of bacterial growth at 2 times MIC incubated for 24 hrs by time kill assay; assay type: functional, organism-based
Outline: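 Time-kill: MRSA grown 24 h at 37 °C, adjusted to ~2 × 10^6 CFU mL-1, exposed at 2× or 3× MIC with shaking at 37 °C. Aliquots taken at 0.5–13 h, serially diluted 10-fold in PBS, plated on Mueller–Hinton agar, counted after 24 h at 37 °C. Duplicate.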

Compound	IC50 at 24 h [1] [µg/mL]	MIC [2] [µg/mL]	IC50 at 24 h [3] [µg/mL]	MIC [4] [µg/mL]	MIC [5] [µg/mL]	MIC [6] [µg/mL]	MIC [7] [µg/mL]	MIC [8] [µg/mL]	MIC [9] [µg/mL]	IC50 [10] [µg/mL]	Activity [11]	Activity [12]
COc1ccc(CCNc2nc3ccccc3nc2N)cc1	129 (≈ 437 µM)	> 128	139 (≈ 471 µM)	32 (≈ 109 µM)	128 (≈ 435 µM)	16 (≈ 54.4 µM)	16 (≈ 54.4 µM)	64 (≈ 217 µM)	16 (≈ 54.4 µM)	71.5 (≈ 243 µM)	–	–
CN[C@H](CC(C)C)C(=O)N[C@H]1C(=O)N[C@@H](CC(N)=O)C(=O)N[C@H]2C(=O)N[C@H]3C(=O)N[C@H](C(=O)N[C@H](C(=O)O)c4cc(O)cc(O)c4-c4cc3ccc4O)[C@H](O)c3ccc(c(Cl)c3)Oc3cc2cc(c3O[C@@H]2O[C@H](CO)[C@@H](O)[C@H](O)[C@H]2O[C@H]2C[C@](C)(N)[C@H](O)[C@H](C)O2)Oc2ccc(cc2Cl)[C@H]1O	–	–	–	–	–	–	–	–	–	–	Active	–
Nc1nc2ccccc2nc1NCCc1ccc(F)cc1	–	128 (≈ 453 µM)	–	128 (≈ 453 µM)	> 128	64 (≈ 227 µM)	64 (≈ 227 µM)	128 (≈ 453 µM)	> 128	–	–	–
Nc1nc2ccccc2nc1NCCc1ccccc1Br	–	128 (≈ 373 µM)	–	> 128	128 (≈ 373 µM)	64 (≈ 186 µM)	128 (≈ 373 µM)	64 (≈ 186 µM)	128 (≈ 373 µM)	–	–	–
Nc1nc2ccccc2nc1NCCCc1ccccc1	126 (≈ 451 µM)	128 (≈ 460 µM)	141 (≈ 506 µM)	128 (≈ 460 µM)	> 128	64 (≈ 230 µM)	32 (≈ 115 µM)	128 (≈ 460 µM)	128 (≈ 460 µM)	68.7 (≈ 247 µM)	–	–
CCNc1nc2ccccc2nc1N	–	128 (≈ 680 µM)	–	> 128	128 (≈ 680 µM)	128 (≈ 680 µM)	128 (≈ 680 µM)	> 128	> 128	–	–	–
CNc1nc2ccccc2nc1N	–	> 128	–	128 (≈ 735 µM)	128 (≈ 735 µM)	64 (≈ 367 µM)	128 (≈ 735 µM)	> 128	> 128	–	–	–
Nc1nc2ccccc2nc1NCCC1=CCCCC1	–	> 128	–	> 128	> 128	128 (≈ 477 µM)	64 (≈ 238 µM)	> 128	> 128	–	–	–
Nc1nc2ccccc2nc1NCCc1ccccc1F	–	128 (≈ 453 µM)	–	128 (≈ 453 µM)	128 (≈ 453 µM)	128 (≈ 453 µM)	64 (≈ 227 µM)	> 128	128 (≈ 453 µM)	–	–	–
CCn1cc(C(=O)O)c(=O)c2cc(F)c(N3CCNCC3)cc21	–	–	–	–	–	–	–	–	–	–	–	Active
Cc1ccc(CCNc2nc3ccccc3nc2N)cc1	136 (≈ 487 µM)	> 128	150 (≈ 538 µM)	32 (≈ 115 µM)	64 (≈ 230 µM)	32 (≈ 115 µM)	16 (≈ 57.5 µM)	64 (≈ 230 µM)	32 (≈ 115 µM)	70.9 (≈ 255 µM)	–	–
Nc1nc2ccccc2nc1NCCC1CCCCC1	–	> 128	–	> 128	128 (≈ 473 µM)	> 128	128 (≈ 473 µM)	> 128	128 (≈ 473 µM)	–	–	–
Nc1nc2ccccc2nc1NCc1ccc2ccccc2c1	131 (≈ 435 µM)	> 128	147 (≈ 488 µM)	64 (≈ 213 µM)	> 128	32 (≈ 107 µM)	32 (≈ 107 µM)	> 128	64 (≈ 213 µM)	69.7 (≈ 232 µM)	–	–
Nc1nc2ccccc2nc1NCCc1ccc(Cl)c(Cl)c1	–	> 128	–	> 128	> 128	> 128	> 128	> 128	> 128	–	–	–
COc1cccc(CCNc2nc3ccccc3nc2N)c1	130 (≈ 443 µM)	128 (≈ 435 µM)	142 (≈ 483 µM)	16 (≈ 54.4 µM)	64 (≈ 217 µM)	32 (≈ 109 µM)	8 (≈ 27.2 µM)	64 (≈ 217 µM)	16 (≈ 54.4 µM)	74.7 (≈ 254 µM)	–	–
Nc1nc2ccccc2nc1NCCc1ccccc1	123 (≈ 467 µM)	> 128	130 (≈ 493 µM)	128 (≈ 484 µM)	128 (≈ 484 µM)	64 (≈ 242 µM)	32 (≈ 121 µM)	> 128	> 128	72.3 (≈ 274 µM)	–	–
O=c1[nH]cc(F)c(=O)[nH]1 [FLUOROURACIL]	–	–	–	–	–	–	–	–	–	0.85 (≈ 6.53 µM)	–	–
Nc1nc2ccccc2nc1NCCc1ccc(Br)cc1	–	> 128	–	128 (≈ 373 µM)	128 (≈ 373 µM)	64 (≈ 186 µM)	64 (≈ 186 µM)	> 128	> 128	–	–	–
NC[C@H]1O[C@H](O[C@H]2[C@H](O)[C@@H](O[C@H]3O[C@H](CO)[C@@H](O)[C@H](N)[C@H]3O)[C@H](N)C[C@@H]2N)[C@H](O)[C@@H](O)[C@@H]1O [KANAMYCIN]	–	8 (≈ 16.5 µM)	–	1 (≈ 2.06 µM)	4 (≈ 8.26 µM)	0.5 (≈ 1.03 µM)	1 (≈ 2.06 µM)	4 (≈ 8.26 µM)	1 (≈ 2.06 µM)	–	–	–
